Calls of active or inactive are those of the source. The rule behind the calls is not given here.

For data set [1], the target named is Sigma intracellular receptor 2 (Homo sapiens, UniProt Q5BJF2). The experiment in a line: Binding affinity to sigma 2 receptor (unknown origin) assessed as inhibition constant. In outline: (§1)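 Radioligand displacement at S1R with [3H](+)pentazocine (15 nM) and at S2R with [3H]DTG (25 nM); S2R assay includes 1 μM cold (+)pentazocine to mask S1R sites. Bound radioactivity counted by scintillation. IC50 and Hill slope from non-linear Hill fit of competition curves; Ki by Cheng–Prusoff using radioligand concentration and KD from Scatchard plot.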
Sequence of Sigma intracellular receptor 2 (Q5BJF2 whole entry): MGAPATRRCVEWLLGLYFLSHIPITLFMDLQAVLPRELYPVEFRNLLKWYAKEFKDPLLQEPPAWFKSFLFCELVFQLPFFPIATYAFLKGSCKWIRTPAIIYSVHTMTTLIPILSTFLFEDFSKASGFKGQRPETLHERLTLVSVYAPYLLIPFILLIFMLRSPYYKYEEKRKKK

In data set [2] the target is T1, Sigma non-opioid intracellular receptor 1 (Homo sapiens, UniProt Q99720). The experiment in a line: Binding affinity to sigma 1 receptor (unknown origin) assessed as inhibition constant. In outline: as §1
T1 sequence (Q99720 whole entry): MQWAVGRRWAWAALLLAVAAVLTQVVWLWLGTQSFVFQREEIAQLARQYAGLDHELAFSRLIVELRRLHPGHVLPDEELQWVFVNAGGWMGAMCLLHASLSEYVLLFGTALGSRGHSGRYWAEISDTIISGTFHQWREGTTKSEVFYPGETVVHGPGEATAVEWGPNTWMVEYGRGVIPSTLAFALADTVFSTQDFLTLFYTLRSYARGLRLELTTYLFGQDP
A short description of data set [3]: Selectivity index, ratio of Ki for sigma 2 receptor (unknown origin) to Ki for sigma 1 receptor (unknown origin).
Data set [4] is described as follows: Cytotoxicity against human SH-SY5Y cells assessed as reduction in cell viability incubated for 72 hrs by MTT assay. The class given is toxicity, cell-based. An outline of the steps: (§2)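 SH-SY5Y cells kept in DMEM/10% FBS, 2 mM glutamine, 37 °C, 5% CO2; ~7000 cells/well, after 1 day given compound (six concentrations, 0.1–100 μM; DMSO stocks 10 mM) in 2% FBS medium for 72 h. MTT (0.5% w/v, 2 h), formazan dissolved in DMSO, absorbance read; triplicates, % of untreated control.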
On the technique in general: Formazan colour is commonly taken as a measure of viable cells.

The test system of data set [5] is SH-SY5Y. The experiment in a line: Neuroprotective activity in human SH-SY5Y cells assessed as prevention of NMDA induced cytotoxicity by measuring cell viability at 1 to 5 uM incubated for 24 hrs in presence of NMDA by MTT assay. The class given is functional, cell-based. As to conditions: dose 1-5 µM. In outline:
(§3)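 SH-SY5Y cells (~7000/well) co-incubated 24 h at 37 °C in 2% FBS medium with toxic stimulus (NMDA 250 μM or oligomycin 2.5 μM) plus compound at 0.1–5 μM. Viability by MTT, expressed as % of control.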

In data set [6] the test system is SH-SY5Y. The experiment in a line: Neuroprotective activity in human SH-SY5Y cells assessed as prevention of NMDA induced cytotoxicity by measuring cell viability at 0.1 to 0.5 uM incubated for 24 hrs in presence of NMDA by MTT assay. As to conditions: dose 0.1-0.5 µM. The class given is functional, cell-based. In outline:
as §3

The subject of data set [7] is SH-SY5Y. The experiment in a line: Cytotoxicity against human SH-SY5Y cells assessed as reduction in cell viability at 5 uM incubated for 72 hrs by MTT assay. The class given is toxicity, cell-based. An outline of the steps: as §2
The target of data set [8] is T1, Sigma non-opioid intracellular receptor 1. The experiment in a line: Displacement of [3H]-(+)-pentazocine from sigma 1 receptor (unknown origin) at 25 nM by scintillation counting analysis. As to conditions: filed as agonist. In outline:
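Single-concentration screen at 25 nM test compound against [3H](+)pentazocine (15 nM) at S1R; scintillation counting; result given as % inhibition of control specific binding, i.e. 100 minus measured/control specific binding ×100.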
On the technique in general: Loss of bound radioactivity is the signal in a displacement assay; it reports binding, not function.

For data set [9], the target named is Glutamate [NMDA] receptor (Homo sapiens) (UniProt Q05586+Q12879+Q13224+O15399+O60391+Q14957+Q8TCU5). The experiment in a line: Displacement of [3H]CGP39653 from human NMDAR at 25 nM by scintillation counting analysis. The class given is protein-complex assay. In outline: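 NMDA receptor binding with [3H]CGP39653 (5 nM) as radioligand, test compound at 25 nM; displacement read by scintillation counting and reported as % inhibition of control specific binding.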

Data set [10] deals with PC-12. As to the kind of experiment: Neuroprotective activity in rat PC12 cells assessed as induction of NGF-mediated neurite outgrowth at 0.5 uM by neurite outgrowth assay (Rvb=26 +/- 4%). The class given is functional. An outline of the steps:
(§4)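 PC12 cells stimulated with NGF (2.5 nM) and treated with compound up to 5 μM, alone or after pre-treatment with S1R antagonist NE-100 (3 μM); read-out is percentage of cells bearing neurite sprouts; mean ± SEM of three independent experiments.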

The subject of data set [11] is PC-12. As to the kind of experiment: Neuroprotective activity in rat PC12 cells assessed as induction of NGF-mediated neurite outgrowth at 0.5 uM in presence of NE-100 by neurite outgrowth assay. The class given is functional, cell-based. An outline of the steps:
as §4

As a reminder, the Ki is a dissociation constant, usually derived from enzyme kinetics or from competition with a known ligand. Take `COc1ccc(CCN2CCN(CCCc3ccccc3)CC2)cc1OC` [[11C]SA4503]: the Ki in [1] turned out to be 63 nM.

As to `c1ccc(CN2CCN(CC3COC4(CCCCC4)O3)CC2)cc1` (configuration not stated), the Ki in data set [2] was 0.74 nM; in data set [1], 35 nM. In addition, the Ratio Ki in data set [3] is 47.

For `c1ccc(CN2CCN(CC3CSCS3)CC2)cc1` (configuration not stated), the Ratio Ki in [3] was determined as 43.

What is called CC50 is the concentration at which the toxic effect on the cells reaches its halfway point. Turning to `CC12CC3CC(C)(C1)CC(N)(C3)C2` [MEMANTINE], in data set [4], the CC50 at 72 h amounted to 98 µM. Further, the outcome in [5] was inactive. Moreover, the result in data set [6] was Active. For the same molecule, the Activity in data set [7] amounted to 70%.

On to `c1ccc(CN2CCN(CCSc3ccccc3)CC2)cc1`, for which the Activity was greater than 95% in [8] and less than 11.9% in [9].

On to `c1ccc(CN2CCN(CC3CSC4(CCCCC4)O3)CC2)cc1` (configuration not stated), for which the Ki worked out at 1.3 nM in [2] and 91 nM in data set [1]. For the same molecule, the Ratio Ki in [3] worked out at 70.

As to `C[C@H](CCN1CCCCC1)c1ccc(-c2ccccc2)cc1`, in [10], the Activity is listed as 36%. Further, the outcome in [11] was inactive.

On to `c1ccc(CN2CCN(CCCOC3CCCCC3)CC2)cc1`, for which the values for the Activity in [8] and in [9] were greater than 95% and less than 11.9%, respectively.

As to `CN(C)CC1CCOC1(c1ccccc1)c1ccccc1` (configuration not stated) [BLARCAMESINE], the Ki in data set [2] came to 6.3 nM.

As for `c1ccc(CN2CCN(CCCSC3CCCCC3)CC2)cc1`, the Activity in [8] was greater than 95%; in [9], less than 11.9%.

For the molecule `CC1(C)SCC(CN2CCC(Cc3ccccc3)CC2)S1` (configuration not stated), the Ki in data set [2] is 0.5 nM; in data set [1], 12 nM. The Ratio Ki in data set [3] was determined as 24.

`c1ccc(CC2CCN(CC3CSC4(CCCCC4)S3)CC2)cc1` (configuration not stated): the Ki in data set [2] came out at 12 nM; in data set [1] it was 5 nM. In addition, in data set [3], the Ratio Ki turned out to be 0.4.

The record behind these values is ChEMBL document CHEMBL5331102, “Novel S1R agonists counteracting NMDA excitotoxicity and oxidative stress: A step forward in the discovery of neuroprotective agents” (Eur J Med Chem, 2023).
